pIC50: −log10 of the molar value. The source made the active and inactive calls. The calls are words filed in the database; no cut-off is given here.
Columns and labels:
HeLa [1] = assay: Growth inhibition of human HeLa cells after 72 hrs by MTT assay; type: functional
A549 = assay: Growth inhibition of human A549 cells after 72 hrs by MTT assay; type: functional; conditions: A549, 72 h
HT-29 = assay: Growth inhibition of human HT-29 cells after 72 hrs by MTT assay; type: functional; conditions: HT-29, 72 h
MDA-MB-231 = assay: Growth inhibition of human MDA-MB-231 cells after 72 hrs by MTT assay; type: functional; conditions: MDA-MB-231, 72 h
RS4-11 = assay: Growth inhibition of human RS4:11 cells after 72 hrs by MTT assay; type: functional; conditions: RS4-11, 72 h
Jurkat = assay: Growth inhibition of human Jurkat cells after 72 hrs by MTT assay; type: functional
Kasumi 1 = assay: Growth inhibition of human Kasumi-1 cells after 72 hrs by MTT assay; type: functional; conditions: Kasumi 1, 72 h
CCRF-CEM [2] = assay: Cytotoxicity against human CEM cells after 72 hrs by MTT assay; type: functional, cell-based
Summary of the method: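 Cells seeded at 8 × 10^3 per well and preincubated 18 h at 37 °C, 5% CO2. Leukemia lines were in RPMI-1640 and adherent lines in DMEM, each with 10% FBS plus penicillin/streptomycin. Medium replaced with compound at varying concentrations, in triplicate, for 72 h.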

CCRF-CEM [3] = assay: Cytotoxicity against human multidrug-resistant CEM/VBL100 cells after 72 hrs by MTT assay; type: functional, cell-based
Summary of the method: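 CEMVbl-100 (vinblastine-selected, P-gp-overexpressing) cells maintained in RPMI-1640 containing 100 ng/mL vinblastine. Seeded at 8 × 10^3 per well, preincubated 18 h, then exposed in triplicate to varying concentrations for 72 h. Viability read by MTT. IC50 taken as mean ± SEM of three separate experiments.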

HeLa [4] = assay: Cell cycle arrest in human HeLa cells assessed as accumulation at G2/M phase after 24 hrs by propidium iodide staining-based flow cytometric analysis; type: functional
Summary of the method: (§1)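 HeLa cells (5 × 10^5) exposed to graded compound concentrations for 24 h, fixed in ice-cold 70% ethanol, then lysed in buffer with RNase A and 0.1% Triton X-100. DNA stained with propidium iodide and phase distribution read by flow cytometry. Mean of two independent experiments ± SEM.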

HeLa [5] = assay: Cell cycle arrest in human HeLa cells assessed as accumulation at S phase after 24 hrs by propidium iodide staining-based flow cytometric analysis; type: functional; summary of the method: as §1
HeLa [6] = assay: Cell cycle arrest in human HeLa cells assessed as accumulation at G1 phase after 24 hrs by propidium iodide staining-based flow cytometric analysis; type: functional; summary of the method: as §1
HeLa [7] = assay: Cell cycle arrest in human HeLa cells assessed as decrease in phosphatase cdc25c expression at 0.1 to 1 uM after 24 to 48 hrs by Western blot analysis; type: functional, cell-based
Summary of the method: (§2)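 HeLa cells treated for the stated times (24 or 48 h), washed in cold PBS and lysed on ice for 30 min. Lysate cleared at 15000 × g, 4 °C. 10 µg protein run on SDS-PAGE and blotted to PVDF, blocked in 5% BSA. Primary antibodies 2 h at room temperature, then peroxidase secondary 60 min, ECL detection. Membranes stripped and reprobed for γ-tubulin as loading control.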

[8] = target: Cyclin-dependent kinase 1 (Homo sapiens) (UniProt P06493); assay: Inhibition of cdc2 phosphorylation at Y15 in human HeLa cells at 0.1 to 1 uM after 24 to 48 hrs by Western blot analysis; type: cell-based; summary of the method: as §2
Sequence of Cyclin-dependent kinase 1 (Homo sapiens) (P06493 whole entry, looked up): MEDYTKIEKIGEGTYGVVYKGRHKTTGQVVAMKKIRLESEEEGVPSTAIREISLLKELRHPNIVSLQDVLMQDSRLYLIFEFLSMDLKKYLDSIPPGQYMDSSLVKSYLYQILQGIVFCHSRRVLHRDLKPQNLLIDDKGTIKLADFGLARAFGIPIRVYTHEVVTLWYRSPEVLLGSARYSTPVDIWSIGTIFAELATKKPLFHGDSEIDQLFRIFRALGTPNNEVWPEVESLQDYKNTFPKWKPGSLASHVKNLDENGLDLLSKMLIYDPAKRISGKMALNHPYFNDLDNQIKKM

HeLa [9] = assay: Induction of mitochondrial membrane depolarization in human HeLa cells at 0.1 to 1 uM by JC-1 staining based flow cytometric analysis; type: functional, cell-based; conditions: TDE = time-dependent effect
Summary of the method: (§3)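 HeLa cells exposed for 6, 12, 24 or 48 h. Stained either with JC-1 to read mitochondrial membrane potential or with H2-DCFDA to read ROS, then analysed by flow cytometry. Mean ± SEM of three independent experiments.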

HeLa [10] = assay: Induction of ROS production in human HeLa cells at 0.1 to 1 uM after 12 to 24 hrs by H2DCFDA staining based flow cytometric analysis; type: functional, cell-based; summary of the method: as §3
HeLa [11] = assay: Induction of apoptosis in human HeLa cells assessed as decrease in Bcl-2 levels at 0.1 to 1 uM after 24 hrs by Western blot analysis; type: functional, cell-based; summary of the method: as §2
HeLa [12] = assay: Induction of apoptosis in human HeLa cells assessed as decrease in Mcl-1 levels at 0.1 to 1 uM after 24 hrs by Western blot analysis; type: functional, cell-based; summary of the method: as §2
[13] = target: T1, M-phase inducer phosphatase 3 (Homo sapiens) (UniProt P30307); assay: Inhibition of cdc25c phosphorylation in human HeLa cells at 0.1 to 1 uM after 24 to 48 hrs by Western blot analysis; type: cell-based; summary of the method: as §2
T1 sequence (whole entry): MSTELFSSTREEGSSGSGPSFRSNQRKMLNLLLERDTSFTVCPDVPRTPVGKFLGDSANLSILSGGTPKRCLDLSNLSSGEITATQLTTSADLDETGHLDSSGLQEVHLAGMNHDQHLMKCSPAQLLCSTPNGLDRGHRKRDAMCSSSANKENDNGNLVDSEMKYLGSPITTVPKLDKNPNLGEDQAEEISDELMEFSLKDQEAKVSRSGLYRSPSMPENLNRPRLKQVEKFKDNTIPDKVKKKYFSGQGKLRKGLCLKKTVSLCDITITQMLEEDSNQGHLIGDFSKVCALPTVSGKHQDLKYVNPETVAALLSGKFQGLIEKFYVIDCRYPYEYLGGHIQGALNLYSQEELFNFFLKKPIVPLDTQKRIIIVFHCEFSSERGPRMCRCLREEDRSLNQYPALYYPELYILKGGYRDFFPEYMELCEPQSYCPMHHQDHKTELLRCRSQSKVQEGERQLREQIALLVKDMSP

HeLa [14] = assay: Induction of apoptosis in human HeLa cells at 0.1 uM after 24 to 48 hrs by propidium iodide/annexin V/FITC staining-based flow cytometric analysis; type: functional, cell-based
Summary of the method: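 A549 or HeLa cells treated for 24 or 48 h. Cells harvested, double-stained with annexin-V-FITC and propidium iodide, and analysed by flow cytometry for phosphatidylserine exposure. Mean ± SEM of three independent experiments.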

Bos taurus = species: Bos taurus; assay: Inhibition of [3H]colchicine binding to bovine brain tubulin at 1 to 5 uM by DEAE-cellulose filter method relative to control

In the case of `CCn1ccc2ccc3c(=O)cc(-c4ccccc4)[nH]c3c21`, the GI50 (HeLa [1]) was 5920 nM, the GI50 (A549) was 9590 nM and the GI50 (HT-29) was greater than 10000 nM. The GI50 (MDA-MB-231) was greater than 10000 nM, the GI50 (RS4-11) was greater than 10000 nM and the GI50 (Jurkat) was greater than 10000 nM. It also gave a GI50 (Kasumi 1) greater than 10000 nM.

`O=C1C=C(c2ccccc2)Nc2cccc3ccn1c23` gave a GI50 (HeLa [1]) greater than 10000 nM, a GI50 (A549) greater than 10000 nM and a GI50 (HT-29) greater than 10000 nM. For the same compound, the GI50 (MDA-MB-231) was greater than 10000 nM, the GI50 (RS4-11) was greater than 10000 nM and the GI50 (Jurkat) was greater than 10000 nM. For the same compound, the GI50 (Kasumi 1) was greater than 10000 nM.

Work on `CCCCCCCCCCCCCCCCCCn1ccc2c3c(=O)cc(C)[nH]c3ccc21` yielded a GI50 (HeLa [1]) of 2380 nM, a GI50 (A549) of 3400 nM and a GI50 (HT-29) greater than 10000 nM. It also gave a GI50 (MDA-MB-231) greater than 10000 nM, a GI50 (RS4-11) greater than 10000 nM and a GI50 (Jurkat) greater than 10000 nM. For the same compound, the GI50 (Kasumi 1) was greater than 10000 nM.

For `CC[C@]1(O)C[C@@H]2CN(CCc3c([nH]c4ccccc34)[C@@](C(=O)OC)(c3cc4c(cc3OC)N(C)[C@H]3[C@@](O)(C(=O)OC)[C@H](OC(C)=O)[C@]5(CC)C=CCN6CC[C@]43[C@@H]65)C2)C1` [VINBLASTINE], the pIC50 (CCRF-CEM [2]) was 8.82 and the pIC50 (CCRF-CEM [3]) was 6.55.

`CCn1ccc2c3c(=O)cc(-c4ccc5c(c4)CCCC5)[nH]c3ccc21` was tested, and the Activity (HeLa [4]) was “Active”, the Activity (HeLa [5]) was “Active” and the Activity (HeLa [6]) was “Active”.

For `CCn1ccc2c3c(=O)cc(-c4cccc5ccccc45)[nH]c3ccc21`, the pIC50 (CCRF-CEM [2]) was 7.53, the pIC50 (CCRF-CEM [3]) was 8.64 and the Activity (HeLa [4]) was “Active”. The Activity (HeLa [5]) was “Active” and the Activity (HeLa [6]) was “Active”.

`CCCCCCCCCCCCCCCCCCn1ccc2c3c(=O)cc(-c4ccccc4)[nH]c3ccc21` showed a GI50 (HeLa [1]) of 8350 nM, a GI50 (A549) of 820 nM and a GI50 (HT-29) greater than 10000 nM. It also gave a GI50 (MDA-MB-231) of 5360 nM, a GI50 (RS4-11) greater than 10000 nM and a GI50 (Jurkat) greater than 10000 nM. For the same compound, the GI50 (Kasumi 1) was greater than 10000 nM.

For `CCn1ccc2c3c(=O)cc(-c4ccc5c(c4)OCO5)[nH]c3ccc21`, the pIC50 (CCRF-CEM [2]) was 7.56, the pIC50 (CCRF-CEM [3]) was 8.43 and the Activity (HeLa [4]) was “Active”. For the same compound, the Activity (HeLa [5]) was “Active”, the Activity (HeLa [6]) was “Active” and the Activity (HeLa [7]) was “Active”. The inhibition [8] was “Active”, the Activity (HeLa [9]) was “Tde” and the Activity (HeLa [10]) was “Active”. For the same compound, the Activity (HeLa [11]) was “Active”, the Activity (HeLa [12]) was “Active” and the inhibition [13] was “Active”.

In the case of `COc1ccc(/C=C\c2cc(OC)c(OC)c(OC)c2)cc1O`, the Activity (HeLa [14]) was “Active”.

`CCn1ccc2cc3c(=O)cc(-c4ccccc4)[nH]c3cc21` showed a GI50 (HeLa [1]) of 49 nM, a GI50 (A549) of 7.1 nM and a GI50 (HT-29) of 16 nM. It also gave a GI50 (MDA-MB-231) of 641 nM, a GI50 (RS4-11) of 13 nM and a GI50 (Jurkat) of 27 nM. The GI50 (Kasumi 1) was 30 nM and the inhibition (Bos taurus) was 24%.

`CCn1ccc2c3c(=O)cc(-c4ccc5ccccc5c4)[nH]c3ccc21` was tested, and the GI50 (HeLa [1]) was 714 nM, the GI50 (A549) was 744 nM and the GI50 (HT-29) was 376 nM. It also gave a GI50 (MDA-MB-231) of 465 nM, a GI50 (RS4-11) of 22 nM and a GI50 (Jurkat) of 32 nM. The GI50 (Kasumi 1) was 396 nM.

Work on `CCn1ccc2ccc3[nH]c(-c4ccccc4)cc(=O)c3c21` yielded a GI50 (HeLa [1]) of 49 nM, a GI50 (A549) of 7.1 nM and a GI50 (HT-29) of 16 nM. The GI50 (MDA-MB-231) was 641 nM, the GI50 (RS4-11) was 13 nM and the GI50 (Jurkat) was 27 nM. The GI50 (Kasumi 1) was 30 nM and the inhibition (Bos taurus) was 24%.
